RGS4 pot – RGS4 potentiators or activators, primary screen, cell-based, HEK293 M3R inducible RGS4, calcium flux; B-score at 10 µM; carbachol calcium flux Fluo4; active compounds read low; 310,000 compounds, 0.92% hits; AID 463111, 2010;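 active = B-score of the integrated calcium signal more than 4 SD below the library mean, with starting fluorescence not abnormally high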;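 note: negative B-score means reduced calcium response which marks RGS4 activation or potentiation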
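Assay system: HEK293 FlpIn-TREx cells, stable M3R, doxycycline-inducible RGS4 / Probe or stimulus: carbachol, ECmax concentration / Times: overnight RGS4 induction, 30 min dye load 37 °C, 20 min compound RT / Signal: kinetic calcium fluorescence imaging with Fluo4-AM dye, 2 µM / Measure: Agonist-evoked peak-minus-minimum fluorescence over baseline, integrated ratio, B score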
MrgX1 antagonist – antagonists of human MrgX1 receptor, primary screen, HEK293 cells, Fluo-4 calcium flux. BAM8-22 antagonism; active compounds read low. B-score at 10 µM. 310,000 compounds, 1.3% hits. AID 588676, 2011;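 active = calcium-response B-score plate-corrected more than 3 library SD below zero, starting fluorescence within 5 deviations, no agonist response on first addition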;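 note: peak minus trough fluorescence over baseline after final BAM8-22 challenge near maximal dose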
Target sequence (Q96LB2 whole entry, looked up): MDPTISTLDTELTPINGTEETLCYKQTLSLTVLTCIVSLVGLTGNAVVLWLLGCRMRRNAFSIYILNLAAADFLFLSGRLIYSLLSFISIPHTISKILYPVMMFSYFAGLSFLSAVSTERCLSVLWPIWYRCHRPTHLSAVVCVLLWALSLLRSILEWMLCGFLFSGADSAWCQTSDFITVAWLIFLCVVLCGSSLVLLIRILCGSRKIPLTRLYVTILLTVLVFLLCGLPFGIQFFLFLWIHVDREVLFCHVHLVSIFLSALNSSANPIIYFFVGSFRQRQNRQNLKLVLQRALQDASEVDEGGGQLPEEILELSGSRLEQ
RGS4 block – RGS4 inhibitors, primary screen, cell-based, HEK293 M3R inducible RGS4, calcium flux | 310,000 compounds, 0.45% hits | Fluo-4 calcium flux; active compounds read high; triggered by carbachol at its EC20 | B-score at 10 µM | Regulator of G-protein signaling 4 (Homo sapiens), P49798;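 active = B-score, a plate-corrected calcium signal, over three deviations above library mean, with baseline fluorescence within five deviations of library mean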;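 note: RGS4 expression induced by doxycycline in cells with stable M3 receptor; B-score is computed from the integrated fluorescence ratio over baseline after carbachol; higher B-score means a larger calcium signal and so more RGS4 inhibition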
Target sequence (P49798 whole entry, looked up): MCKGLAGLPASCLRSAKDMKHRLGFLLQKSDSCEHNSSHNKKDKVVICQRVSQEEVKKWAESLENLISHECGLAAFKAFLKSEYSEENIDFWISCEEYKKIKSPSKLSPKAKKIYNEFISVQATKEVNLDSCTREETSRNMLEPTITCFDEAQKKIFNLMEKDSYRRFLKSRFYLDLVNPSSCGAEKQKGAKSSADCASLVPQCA
MrgX1 PAM – positive allosteric modulators of MrgX1, primary screen, HEK293 cells, Fluo-4 calcium flux; Mas-related G-protein coupled receptor member X1 (Homo sapiens), Q96LB2; FDSS; active compounds read high; B-score at 10 µM; 310,000 compounds, 0.63% hits; AID 588675, 2011;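 active = plate-corrected calcium response at least 3 library SD above typical, normal starting fluorescence, not activating the receptor alone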;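 note: compound read alongside a low EC10 to EC30 dose of BAM8-22 agonist; peak minus trough fluorescence over baseline measured at the second addition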
MrgX1 ag – agonists of human MrgX1 receptor, primary screen, HEK293 cells, Fluo-4 calcium flux; B-score at 10 µM; Fluo-4 calcium fluorescence, agonist mode; active compounds read high; AID 588627, 2011; Mas-related G-protein coupled receptor member X1 (Homo sapiens), Q96LB2; 310,000 compounds, 0.44% hits;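 active = calcium response B-score plate-corrected fluorescence ratio at least 3 library SD, with starting fluorescence B-score inside 5 SD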
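System: HEK293 cells stably expressing human MrgX1 receptor; Dosing: test compound in the initial addition of three; Schedule: overnight plating, then 30 min 37 °C plus 30 min room-temperature dye loading; Detection: kinetic calcium dye fluorescence, Fluo-4 NW; Controls: per-plate positive and negative controls for Z′ factor.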
MrgX1 antag conf – MrgX1 receptor antagonists, duplicate retest, confirmation, HEK293 cells, Fluo-4 calcium flux. shares compounds with MrgX1 antagonist. BAM8-22 calcium flux; active compounds read low. remaining BAM8-22 calcium response % of control (active compounds read low), % at 10 µM. 2,300 compounds, 19% hits. AID 602420, 2012;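 active = remaining agonist calcium response no higher than 100% minus 3 SD of agonist-only control wells, with starting fluorescence near control levels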;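 note: agonist BAM8-22 given at a near maximal EC90 to ECmax level; peak minus minimum fluorescence divided by baseline after agonist addition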
HEK293 Ca flux – nonspecific calcium signal in parental HEK293, confirmation, counter-screen for MrgX1 antagonist project, parental HEK293 cells, Fluo-4 calcium flux | AID 624111, 2012 | 4,000 compounds, 2% hits | shares compounds with MrgX1 antagonist | Fluo-4 calcium fluorescence, FDSS | fluorescence ratio F(max-min)/F0 at 10 µM;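 active = duplicate-averaged calcium fluorescence ratio at least three times the standard deviation of buffer wells, a nonspecific response in parental cells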
HEK293 Ca counter – calcium response in parental HEK293 cells, primary screen, counter-screen for MrgX1 allosteric activator project, cell-based, Fluo-4 calcium flux, duplicate | shares compounds with MrgX1 antagonist | 4,000 compounds, 0.4% hits | AID 624114, 2012 | fluorescence ratio F(max-min)/F0 at 10 µM | Fluo-4 fluorescence ratio; active compounds read high;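 active = calcium fluorescence ratio, averaged over duplicates, at least 3 SD of the buffer-well ratio, meaning a nonspecific response in receptor-free cells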;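 note: untransfected parental HEK293 lacking MrgX1 used as counterscreen for MrgX1 allosteric activators; fluorescence change taken during the second addition on a kinetic imager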
HEK293 Ca cntr2 – calcium response in parental HEK293 cells, primary screen, counter-screen for MrgX1 agonist project, cell-based, Fluo-4 calcium flux, duplicate, agonist mode; shares compounds with MrgX1 antagonist; Fluo-4 calcium fluorescence (FDSS); active compounds read high; fluorescence ratio F(max-min)/F0 at 10 µM; 4,000 compounds, 8.7% hits; AID 624115, 2012;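 active = calcium fluorescence ratio at least three times the spread of buffer wells, meaning a non-specific response in parental cells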
The depositor's hits bear a star. Rows were chosen to be rich in hits. Some 3.5% of all compounds tested hit in one or more screens of this group.

For CC1CCC(NC(=O)COC(=O)C2CC3CCCC(C2)C3=O)CC1 (stereo unspecified) the results were RGS4 pot inactive, MrgX1 antagonist -7.9*, RGS4 block inactive, MrgX1 PAM inactive, MrgX1 ag inactive, MrgX1 antag conf inactive, HEK293 Ca flux inactive, HEK293 Ca counter inactive and HEK293 Ca cntr2 inactive.
`Cn1c(=O)c(=O)n(C)c2cc(S(=O)(=O)Nc3ccc4c(c3)OCCO4)ccc21` gave RGS4 pot inactive, MrgX1 antagonist -5.9*, RGS4 block inactive, MrgX1 PAM inactive, MrgX1 ag inactive, MrgX1 antag conf inactive, HEK293 Ca flux inactive, HEK293 Ca counter inactive and HEK293 Ca cntr2 inactive.
For CNC(=O)CSc1nnc(-c2ccncc2)n1Cc1ccccc1 the results were RGS4 pot inactive, MrgX1 antagonist inactive, RGS4 block inactive, MrgX1 PAM inactive and MrgX1 ag inactive.
For CN(CC(=O)Nc1ccccc1Cl)C(=O)c1cc(-c2cccs2)nn1-c1ccccc1 the results were RGS4 pot inactive, MrgX1 antagonist inactive, RGS4 block inactive, MrgX1 PAM inactive and MrgX1 ag inactive.
For Cc1nnc(NC(=O)CN2CCN(Cc3c(Cl)cccc3Cl)CC2)s1 the results were RGS4 pot inactive, MrgX1 antagonist inactive, RGS4 block inactive, MrgX1 PAM inactive and MrgX1 ag inactive.
Cc1ccc(NC(=O)Nc2nnc(-c3ccncc3)s2)cc1C was read as RGS4 pot inactive, MrgX1 antagonist -6.1*, RGS4 block inactive, MrgX1 PAM inactive, MrgX1 ag inactive, MrgX1 antag conf 64%*, HEK293 Ca flux inactive, HEK293 Ca counter inactive and HEK293 Ca cntr2 inactive.
Screening Cc1nc(CNS(=O)(=O)c2ccccc2F)cs1 returned RGS4 pot inactive, MrgX1 antagonist -4.6*, RGS4 block inactive, MrgX1 PAM inactive, MrgX1 ag inactive, MrgX1 antag conf inactive, HEK293 Ca flux inactive, HEK293 Ca counter inactive and HEK293 Ca cntr2 inactive.
`CCN(c1ccc(NC(=O)COC(=O)/C=C/c2cccs2)cc1)C(C)C` gave RGS4 pot inactive, MrgX1 antagonist inactive, RGS4 block inactive, MrgX1 PAM inactive and MrgX1 ag inactive.
For Oc1ccc(N2CCN(C(c3ccncc3)c3nnnn3C3CCCC3)CC2)cc1 (stereo unspecified) the results were RGS4 pot inactive, MrgX1 antagonist -8.1*, RGS4 block inactive, MrgX1 PAM inactive, MrgX1 ag inactive, MrgX1 antag conf inactive, HEK293 Ca flux inactive, HEK293 Ca counter inactive and HEK293 Ca cntr2 inactive.
For Cc1ccc2oc(C(=O)Nc3nnc(C)s3)c(C)c2c1 the results were RGS4 pot inactive, MrgX1 antagonist -4.7*, RGS4 block inactive, MrgX1 PAM inactive, MrgX1 ag inactive, MrgX1 antag conf inactive, HEK293 Ca flux inactive, HEK293 Ca counter inactive and HEK293 Ca cntr2 inactive.
For O=C(CCl)NN1C(=O)NC(c2ccccc2)(c2ccccc2)C1=O the results were RGS4 pot inactive, MrgX1 antagonist inactive, RGS4 block inactive, MrgX1 PAM inactive and MrgX1 ag inactive.
For CN(C)/C=N/c1nc(-c2ccc3c(c2)OCO3)cs1 the results were RGS4 pot inactive, MrgX1 antagonist -6.4*, RGS4 block inactive, MrgX1 PAM inactive, MrgX1 ag inactive, MrgX1 antag conf inactive, HEK293 Ca flux inactive, HEK293 Ca counter inactive and HEK293 Ca cntr2 inactive.
Screening Cc1cccc(NC(=O)c2cc(NC(=O)c3ccco3)ccc2Cl)n1 returned MrgX1 antagonist -4.7*, MrgX1 PAM inactive, MrgX1 ag inactive, MrgX1 antag conf 85%*, HEK293 Ca flux inactive, HEK293 Ca counter inactive and HEK293 Ca cntr2 inactive.
`O=C(NC1CCCC1)c1cc(=O)[nH]c2ccccc12` gave RGS4 pot inactive, MrgX1 antagonist inactive, RGS4 block inactive, MrgX1 PAM inactive and MrgX1 ag inactive.
For Cc1nc(-c2ccccc2)nc(-c2ccccc2)n1 the results were RGS4 pot inactive, MrgX1 antagonist inactive, RGS4 block inactive, MrgX1 PAM inactive and MrgX1 ag inactive.
O=C(NCc1ccco1)c1cnn2c(C(F)(F)F)cc(-c3ccccc3)nc12 was read as RGS4 pot inactive, MrgX1 antagonist -4.7*, RGS4 block inactive, MrgX1 PAM inactive, MrgX1 ag inactive, MrgX1 antag conf inactive, HEK293 Ca flux inactive, HEK293 Ca counter inactive and HEK293 Ca cntr2 inactive.
`CCc1cccc2cc3c(N)c(C(=O)Nc4ccc(S(=O)(=O)N5CCCC5)cc4)sc3nc12` gave RGS4 pot inactive, MrgX1 antagonist -9.7*, RGS4 block inactive, MrgX1 PAM inactive, MrgX1 ag inactive, MrgX1 antag conf inactive, HEK293 Ca flux 0.41*, HEK293 Ca counter inactive and HEK293 Ca cntr2 inactive.
Screening Cc1ccc(C(=O)NCCc2nnc3ccc(SCC(=O)Nc4c(C)cc(C)cc4C)nn23)cc1 returned RGS4 pot inactive, MrgX1 antagonist -5.7*, RGS4 block inactive, MrgX1 PAM inactive, MrgX1 ag inactive, MrgX1 antag conf inactive, HEK293 Ca flux inactive, HEK293 Ca counter inactive and HEK293 Ca cntr2 inactive.
`CN1CCN(S(=O)(=O)c2ccc(NC(=O)Cc3cccs3)cc2)CC1` gave RGS4 pot inactive, MrgX1 antagonist -4.7*, RGS4 block inactive, MrgX1 PAM inactive, MrgX1 ag inactive, MrgX1 antag conf inactive, HEK293 Ca flux inactive, HEK293 Ca counter inactive and HEK293 Ca cntr2 51*.

Compound activity: PubChem BioAssay, Johns Hopkins Ion Channel Center
